# Residues, ends and D or L forms follow the SMILES beside them.
# How the values were obtained:
# [1] = Rate constant for the compound at a substrate concentration of 262 uM was determined; No cleavage; format: ADME
# How it was run: (§1)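 Substrate incubated at 37 °C with Proteinase K in 30 mM Tris–HCl, 1 mM CaCl2, pH 8.0. Aliquots were taken at several times, snap-frozen in liquid nitrogen and held at -20 °C. Thawed samples went straight onto C-18 RP-HPLC, eluted with water then a gradient to 70% CH3CN. Substrate and cleavage products were tracked by UV at 210 nm against retention times.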
# [2] = system: Proteinase K (Tritirachium album); experiment: Amount of proteinase K required to release folin positive amino acids at a substrate concentration of 304 uM
# [3] = Half-life period at a substrate concentration of 304 uM was determined; format: ADME; how it was run: as §1
# [4] = Rate constant for the compound at a substrate concentration of 304 uM was determined; format: ADME; how it was run: as §1
# [5] = Relativity constant at a substrate concentration of 304 uM
# [6] = Relativity constant at a substrate concentration of 304 uM; format: ADME; how it was run: as §1
# [7] = Half-life period at a substrate concentration of 218 uM was determined; format: ADME; how it was run: as §1
# [8] = Rate constant for the compound at a substrate concentration of 218 uM was determined; format: ADME; how it was run: as §1
# [9] = Relativity constant at a substrate concentration of 218 uM; format: ADME; how it was run: as §1
K obs [1],Activity [2] [mAU ml-1],half-life at 304 µM [3] [min],K obs [4] [h⁻¹],Krel [5],Krel [6],half-life at 218 µM [7] [min],K obs [8] [h⁻¹],Krel [9],SMILES
No cleavage,300,,,,,,,,N=[S+]([O-])(CC(=O)N[C@@H](Cc1ccccc1)C(=O)O)c1ccccc1 (some centres undefined)
,3,11.1,3.75,1,,,,,N[C@@H](Cc1ccccc1)C(=O)N=[S+]([O-])(CC(=O)N[C@@H](Cc1ccccc1)C(=O)O)c1ccccc1 (some centres undefined)
,30,15.3,2.72,,0.73,,,,N[C@H](Cc1ccccc1)C(=O)N=[S+]([O-])(CC(=O)N[C@H](Cc1ccccc1)C(=O)O)c1ccccc1 (some centres undefined)
,1.5,,,,,37.5,1.11,0.59,N[C@@H](Cc1ccccc1)C(=O)N[C@@H](Cc1ccccc1)C(=O)N[C@@H](Cc1ccccc1)C(=O)O (H-Phe-Phe-Phe-OH)

# Reference: ChEMBL document CHEMBL1146626, “The stability of pseudopeptides bearing sulfoximines as chiral backbone modifying element towards proteinase K” (Bioorg Med Chem Lett, 2003)
